Measured values: ChEMBL document CHEMBL1129935, “Chromophore-modified bis-naphthalimides: synthesis and antitumor activity of bis-dibenz[de,h]isoquinoline-1,3-diones” (J Med Chem, 1997)

Experiments:
HT-29 = experiment: In vitro cytotoxicity against HT-29 (human colon adenocarcinoma) cell line.; assay type: functional, cell-based
Outline: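 Human colon carcinoma HT-29 cells, 3000/well in DMEM with 10% FBS, attached 24 h. Free bases dissolved in DMSO, final DMSO <1%, added as 1:4 serial dilutions. Exposure 72 h at 37 °C, 5% CO2. MTT added for 4 h, formazan solubilized overnight in 25% SDS (pH 2), absorbance read at 550 nm. IC50 taken as concentration giving 50% of control growth.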

Mus musculus [1] = experiment: Median survival time of Compound on C57B1/6 mice which was implanted intraperitoneally with M5076 murine sarcoma cells at the dose of 7.5 mg/kg (dose administered intraperitoneally on days 1, 5 and 9).; assay type: functional; settings: route intraperitoneal
Outline: (§1)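 M5076 murine sarcoma, 10^6 cells implanted intraperitoneally into C57Bl/6 mice. Median survival time recorded for treated (T) and control (C) groups. %T/C calculated as the treated median survival relative to the control median survival, times 100.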

Mus musculus [2] = experiment: Median survival time of Compound on C57B1/6 mice which was implanted intraperitoneally with M5076 murine sarcoma cells at the dose of 3.3 mg/kg (dose administered intraperitoneally on days 1, 5 and 9).; assay type: functional; settings: route intraperitoneal; outline: as §1
Mus musculus [3] = experiment: Median survival time of treated mice (T) compared to controls expressed as a percentage (%T/C) at the dose of 3.3 mg/kg (dose administered intraperitoneally on days 1, 5 and 9).; assay type: functional; settings: route intraperitoneal; outline: as §1
Mus musculus [4] = experiment: Median survival time of Compound on C57B1/6 mice which was implanted intraperitoneally with M5076 murine sarcoma cells at the dose of 5.0 mg/kg (dose administered intraperitoneally on days 1, 5 and 9).; assay type: functional; settings: route intraperitoneal; outline: as §1
Mus musculus [5] = experiment: Median survival time of treated mice (T) compared to controls expressed as a percentage (%T/C) at the dose of 7.5 mg/kg (dose administered intraperitoneally on days 1, 5 and 9).; assay type: functional; settings: route intraperitoneal; outline: as §1
Mus musculus [6] = experiment: Median survival time of treated mice (T) compared to controls expressed as a percentage (%T/C) at the dose of 5.0 mg/kg (dose administered intraperitoneally on days 1, 5 and 9).; assay type: functional; settings: route intraperitoneal; outline: as §1
Mus musculus [7] = experiment: Median survival time of Compound on C57B1/6 mice which was implanted intraperitoneally with M5076 murine sarcoma cells at the dose of 2.2 mg/kg (dose administered intraperitoneally on days 1, 5 and 9).; assay type: functional; settings: route intraperitoneal; outline: as §1
Mus musculus [8] = experiment: Median survival time of treated mice (T) compared to controls expressed as a percentage (%T/C) at the dose of 2.2 mg/kg (dose administered intraperitoneally on days 1, 5 and 9).; assay type: functional; settings: route intraperitoneal; outline: as §1
Mus musculus [9] = experiment: Median survival time of treated mice (T) compared to controls expressed as a percentage (%T/C) at the dose of 0.8 mg/kg (dose administered intraperitoneally on days 1, 5 and 9).; assay type: functional; settings: route intraperitoneal
Outline: (§2)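 M5076 murine sarcoma cells (10^6) implanted ip in C57Bl/6 mice. Agent given as its dimethanesulfonate salt dissolved in water. Median survival time (MST) recorded for treated and concurrent control groups. Activity expressed as %T/C, the treated MST as a percentage of the control MST.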

Mus musculus [10] = experiment: Median survival time of Compound on C57B1/6 mice which was implanted intraperitoneally with M5076 murine sarcoma cells at the dose of 1.2 mg/kg (dose administered intraperitoneally on days 1, 5 and 9).; assay type: functional; settings: route intraperitoneal; outline: as §2
Mus musculus [11] = experiment: Median survival time of Compound on C57B1/6 mice which was implanted intraperitoneally with M5076 murine sarcoma cells at the dose of 1.8 mg/kg (dose administered intraperitoneally on days 1, 5 and 9).; assay type: functional; settings: route intraperitoneal; outline: as §2
Mus musculus [12] = experiment: Median survival time of Compound on C57B1/6 mice which was implanted intraperitoneally with M5076 murine sarcoma cells at the dose of 0.8 mg/kg (dose administered intraperitoneally on days 1, 5 and 9).; assay type: functional; settings: route intraperitoneal; outline: as §2
Mus musculus [13] = experiment: Median survival time of treated mice (T) compared to controls expressed as a percentage (%T/C) at the dose of 1.2 mg/kg (dose administered intraperitoneally on days 1, 5 and 9).; assay type: functional; settings: route intraperitoneal; outline: as §2
Mus musculus [14] = experiment: Median survival time of treated mice (T) compared to controls expressed as a percentage (%T/C) at the dose of 1.8 mg/kg (dose administered intraperitoneally on days 1, 5 and 9).; assay type: functional; settings: route intraperitoneal; outline: as §2

Row | SMILES | IC50 (HT-29) | also measured
1 | O=C1c2cccc3cc4ccccc4c(c23)C(=O)N1CCN1CCCN(CCN2C(=O)c3cccc4cc5ccccc5c(c34)C2=O)C1 | 2 nM | 
2 | O=C1c2cccc3cc4ccccc4c(c23)C(=O)N1CCNCCCCCNCCN1C(=O)c2cccc3cc4ccccc4c(c23)C1=O | 9 nM | 
3 | O=C1c2cccc3cc4c([N+](=O)[O-])cccc4c(c23)C(=O)N1CCNCCNCCN1C(=O)c2cccc3cc4c([N+](=O)[O-])cccc4c(c23)C1=O | 95 nM | 
4 | O=C1c2cccc3cc4ccccc4c(c23)C(=O)N1CCCNCCN1C(=O)c2cccc3cc4ccccc4c(c23)C1=O | 2000 nM | 
5 | O=C1c2cccc3cc4ccccc4c(c23)C(=O)N1CCCCNCCCN1C(=O)c2cccc3cc4ccccc4c(c23)C1=O | 70 nM | 
6 | O=C1c2cccc3cc4ccccc4c(c23)C(=O)N1CCCNCCCCNCCCN1C(=O)c2cccc3cc4ccccc4c(c23)C1=O | 200 nM | 
7 | O=C1c2cccc3cc4ccccc4c(c23)C(=O)N1CCNCCN1C(=O)c2cccc3cc4ccccc4c(c23)C1=O | 30 nM | 
8 | CN(C)CCN1C(=O)c2cccc3cc4ccccc4c(c23)C1=O [AZONAFIDE] | 140 nM | 
9 | O=C1c2cccc3cc4ccccc4c(c23)C(=O)N1CCCNCCNCCCN1C(=O)c2cccc3cc4ccccc4c(c23)C1=O | 95 nM | 
10 | O=C1c2cccc3cccc(c23)C(=O)N1CCNCCCNCCN1C(=O)c2cccc3cccc(c23)C1=O [ELINAFIDE] | 14 nM | MST (Mus musculus [1]): 21 days; MST (Mus musculus [2]): 21.5 days; T/C (Mus musculus [3]): 91%; MST (Mus musculus [4]): 24 days; T/C (Mus musculus [5]): 89%; T/C (Mus musculus [6]): 102%; MST (Mus musculus [7]): 21.5 days; T/C (Mus musculus [8]): 91%
11 | O=C1c2cccc3cc4ccccc4c(c23)C(=O)N1CCNCCCCNCCN1C(=O)c2cccc3cc4ccccc4c(c23)C1=O | 41 nM | 
12 | O=C1c2cccc3cc4ccccc4c(c23)C(=O)N1CCNCCNCCN1C(=O)c2cccc3cc4ccccc4c(c23)C1=O | 9 nM | 
13 | CN(C)CCN1C(=O)c2cccc3cc([N+](=O)[O-])cc(c23)C1=O [MITONAFIDE] | 600 nM | 
14 | O=C1c2cccc3cc4ccccc4c(c23)C(=O)N1CCCNCCCN1C(=O)c2cccc3cc4ccccc4c(c23)C1=O | 20 nM | 
15 | CN(CCN(C)CCN1C(=O)c2cccc3cc4ccccc4c(c23)C1=O)CCN1C(=O)c2cccc3cc4ccccc4c(c23)C1=O | 75 nM | 
16 | O=C1c2cccc3cc4ccccc4c(c23)C(=O)N1CCNCCCNCCN1C(=O)c2cccc3cc4ccccc4c(c23)C1=O | 4 nM | T/C (Mus musculus [9]): 143%; MST (Mus musculus [10]): 34 days; MST (Mus musculus [11]): 31.2 days; MST (Mus musculus [12]): 31.5 days; T/C (Mus musculus [13]): 155%; T/C (Mus musculus [14]): 143%
17 | O=C1c2cccc3cc4c([N+](=O)[O-])cccc4c(c23)C(=O)N1CCNCCCNCCN1C(=O)c2cccc3cc4c([N+](=O)[O-])cccc4c(c23)C1=O | 35 nM | 
18 | CN(CCCN1C(=O)c2cccc3cc4ccccc4c(c23)C1=O)CCCN1C(=O)c2cccc3cc4ccccc4c(c23)C1=O | 19 nM | 
19 | O=C1c2cccc3cc4ccccc4c(c23)C(=O)N1CCCNCCCNCCCN1C(=O)c2cccc3cc4ccccc4c(c23)C1=O | 90 nM | 
20 | CN(C)CCN1C(=O)c2cccc3cc(N)cc(c23)C1=O [AMONAFIDE] | 3000 nM | 
